Results: the array DNA melting data of Ke et al. (doi:10.1101/2024.01.08.574731)

What was measured:
[1] = folding enthalpy; higher = less favourable; fluorescence melt of hairpins on a sequencing array, two-state fit; conditions: sodium 0.088 M
In short: (§1)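 Folding enthalpy and melting temperature were estimated with bootstrapped two-state fits and combined across four replicates by inverse-variance weighting, with fitted temperatures raised by 9.35 °C to match UV melts. The data were Cy3 fluorescence of library hairpins, with annealed Cy3 and quencher oligos, on a sequenced MiSeq flow cell in 50 mM Na-HEPES pH 8.0, 25 mM NaCl, imaged in 2.5 °C steps up to 60 °C and normalised to pre-quench Cy3 and control constructs.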

[2] = melting temperature; fluorescence melt of hairpins on a sequencing array, two-state fit, raised by 9.35 °C to match UV melts; conditions: sodium 0.088 M
In short: as §1

Row | Sequence | folding enthalpy [1] | Tm [2]
1 | GACAACCGAAAGGTCGTC (((.(((....))).))) | -38.6 kcal/mol | 49.5 °C
2 | GACAACCGAAAGGTGTC (((.(((....)))))) | -24.8 kcal/mol | 53.9 °C
3 | GACAACGAAAGTTACGTC ((((((....)))..))) | -12.5 kcal/mol | 30.6 °C
4 | GACAACGAAAGTTAGGTC ((((((....)))..))) | -14.6 kcal/mol | 33.7 °C
5 | GACAACGAAAGTTATGTC ((((((....)))..))) | -17.8 kcal/mol | 32.3 °C
6 | GACAACGAAAGTTTGTC ((((((....))).))) | -27.6 kcal/mol | 47.3 °C
7 | GACAAGGAAACTTGTC ((((((....)))))) | -43.8 kcal/mol | 51.8 °C
8 | GACAATACGAAAGTAGTC (((..(((....)))))) | -16.4 kcal/mol | 30.3 °C
9 | GACACACGAAAGTGAGTC (((.(((....))).))) | -31 kcal/mol | 56.1 °C
10 | GACACAGGAAACTGTATC ((.((((....)))).)) | -14.1 kcal/mol | 28.3 °C
11 | GACACCCCGAAAGGGGTC (((..(((....)))))) | -6.64 kcal/mol | 37.7 °C
12 | GACACCCGAAAGGGGTC (((.(((....)))))) | -18.5 kcal/mol | 54.8 °C
13 | GACACCGAAAGGTATGTC ((((((....)))..))) | -19.6 kcal/mol | 39.2 °C
14 | GACACCGAAAGGTTCGTC ((((((....)))..))) | -20.4 kcal/mol | 41.2 °C
15 | GACACCGGAAACGGCATC ((..(((....)))..)) | -9.17 kcal/mol | 25.4 °C
16 | GACACCGGAAACGGTACC (..((((....))))..) | -10.5 kcal/mol | 24.2 °C
17 | GACACCGGAAACGGTATC ((.((((....)))).)) | -15.9 kcal/mol | 36.1 °C
18 | GACACCGGAAACGGTGCC (.(((((....))))).) | -13.4 kcal/mol | 48.8 °C
19 | GACACGCGAAAGCGAGTC (((.(((....))).))) | -24.3 kcal/mol | 60.5 °C
20 | GACACGCGAAAGCGCGTC (((.(((....))).))) | -25.2 kcal/mol | 63.9 °C
21 | GACACGGGAAACTGTGTC (((((.(....).))))) | -42.2 kcal/mol | 53.5 °C
22 | GACACTCCGAAAGGAGTC (((..(((....)))))) | -7.77 kcal/mol | 32 °C
23 | GACACTGGAAACAGCGTC (((.(((....))).))) | -35.2 kcal/mol | 46.4 °C

Row | Sequence | folding enthalpy [1] | Tm [2]
24 | GACACTGGAAACAGTGCC (.(((((....))))).) | -14.8 kcal/mol | 43.2 °C
25 | GACAGCCCGAAAGGGGTC (((..(((....)))))) | -11.4 kcal/mol | 34.6 °C
26 | GACAGCGAAAGCTAGTC ((((((....))).))) | -22.6 kcal/mol | 51.2 °C
27 | GACAGCGAAAGCTCAGTC ((((((....)))..))) | -11.5 kcal/mol | 38.7 °C
28 | GACAGCGAAAGCTTAGTC ((((((....)))..))) | -19 kcal/mol | 38.1 °C
29 | GACAGCGAAAGCTTTGTC ((((((....)))..))) | -16 kcal/mol | 37.5 °C
30 | GACAGCGCGAAAGCGGTC (((..(((....)))))) | -11.4 kcal/mol | 41.8 °C
31 | GACAGGCGAAAGCCAGTC (((.(((....))).))) | -25.8 kcal/mol | 58.1 °C
32 | GACAGGCGAAAGCCCGTC (((.(((....))).))) | -22.3 kcal/mol | 52.9 °C
33 | GACAGGGGAAACCCTATC ((.((((....)))).)) | -12.8 kcal/mol | 28 °C
34 | GACAGGGGAAACCCTGTC (((((((....))))))) | -42.6 kcal/mol | 66.4 °C
35 | GACAGTGGAAACACTGCC (.(((((....))))).) | -14.5 kcal/mol | 46 °C
36 | GACAGTGGAAACATTGTC ((((.((....)).)))) | -32.4 kcal/mol | 43 °C
37 | GACATACCGAAAGGTGTC (((..(((....)))))) | -18.2 kcal/mol | 41.3 °C
38 | GACATAGGAAACTACGTC (((.(((....))).))) | -15.1 kcal/mol | 30 °C
39 | GACATCACGAAAGTGGTC (((..(((....)))))) | -14.5 kcal/mol | 34.7 °C
40 | GACATCCGAAAGGAGTC (((.(((....)))))) | -21.2 kcal/mol | 45.4 °C
41 | GACATCGGAAACAATGTC (((((.(....).))))) | -33 kcal/mol | 34.1 °C
42 | GACATCGGAAACGATGCC (.(((((....))))).) | -12.5 kcal/mol | 44.9 °C
43 | GACATGCGAAAGCAGTC (((.(((....)))))) | -16.9 kcal/mol | 51.9 °C
44 | GACATGGGAAACCATATC ((.((((....)))).)) | -14 kcal/mol | 28 °C
45 | GACATTGAAAAATGTC ((((((....)))))) | -31.1 kcal/mol | 50.3 °C
46 | GACATTGGAAACAATGCC (.(((((....))))).) | -21.5 kcal/mol | 38.1 °C

Row | Sequence | folding enthalpy [1] | Tm [2]
47 | GACCAACGAAAGTTCGTC (((.(((....))).))) | -24.4 kcal/mol | 34.9 °C
48 | GACCAACGAAAGTTTGTC (((.(((....))).))) | -26.9 kcal/mol | 41.7 °C
49 | GACCACACGAAAGTGGTC (((..(((....)))))) | -30.9 kcal/mol | 57 °C
50 | GACCACCGAAAGGTAGTC (((.(((....))).))) | -31.6 kcal/mol | 47 °C
51 | GACCACGAAAGTGAAGTC ((((((....)))..))) | -21.7 kcal/mol | 40.2 °C
52 | GACCACGAAAGTGCGGTC ((((((....)))..))) | -19.3 kcal/mol | 43.2 °C
53 | GACCACGAAAGTGGAGTC ((((((....)))..))) | -11.5 kcal/mol | 38.4 °C
54 | GACCACGAAAGTGGCGTC ((((((....)))..))) | -12.5 kcal/mol | 45.6 °C
55 | GACCACGCGAAAGCGGTC (((..(((....)))))) | -13.2 kcal/mol | 47.3 °C
56 | GACCAGGGAAACCCGGTC ((((.((....)).)))) | -37.7 kcal/mol | 50.1 °C
57 | GACCAGGGAAACTTGGTC (((((.(....).))))) | -37.8 kcal/mol | 47.8 °C
58 | GACCATCCGAAAGGAGTC (((..(((....)))))) | -14.4 kcal/mol | 26.4 °C
59 | GACCATGGAAACATGATC ((.((((....)))).)) | -23.2 kcal/mol | 35.4 °C
60 | GACCCAGGAAACTAGGTC ((((.((....)).)))) | -26.7 kcal/mol | 36 °C
61 | GACCCCGAAAGGGTCGTC ((((((....)))..))) | -24.6 kcal/mol | 58.2 °C
62 | GACCCCGGAAACAGGGTC (((((.(....).))))) | -29.5 kcal/mol | 48.8 °C
63 | GACCCCGGAAACGGGATC ((.((((....)))).)) | -16.3 kcal/mol | 45.8 °C
64 | GACCCGCGAAAGCGAGTC (((.(((....))).))) | -26.7 kcal/mol | 55.7 °C
65 | GACCCTGGAAACAGAGTC (((.(((....))).))) | -29.5 kcal/mol | 36.6 °C
66 | GACCGACCGAAAGGTGTC (((..(((....)))))) | -15.8 kcal/mol | 35.9 °C
67 | GACCGACGAAAGTCCGTC (((.(((....))).))) | -23.9 kcal/mol | 43.1 °C
68 | GACCGAGGAAACTCGACC (..((((....))))..) | -14.3 kcal/mol | 26.6 °C
